# CCR6 antagonist = CCR6 (human) receptor antagonism; CHO-K1 CCR6 PathHunter beta-arrestin, luminescence, CCL20-stimulated; 340,000 tested, 0.49% active; AID 493098; inhibition, % at 20 µM;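 active means compounds whose inhibition of the agonist-driven luminescence signal at 20 µM reaches about 50%, limit read from the data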;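 further: cells stimulated with CCL20 at 14 nM final; plate controls were DMSO with CCL20 for no effect and DMSO without agonist for full effect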
# Target sequence (P51684 whole entry, looked up): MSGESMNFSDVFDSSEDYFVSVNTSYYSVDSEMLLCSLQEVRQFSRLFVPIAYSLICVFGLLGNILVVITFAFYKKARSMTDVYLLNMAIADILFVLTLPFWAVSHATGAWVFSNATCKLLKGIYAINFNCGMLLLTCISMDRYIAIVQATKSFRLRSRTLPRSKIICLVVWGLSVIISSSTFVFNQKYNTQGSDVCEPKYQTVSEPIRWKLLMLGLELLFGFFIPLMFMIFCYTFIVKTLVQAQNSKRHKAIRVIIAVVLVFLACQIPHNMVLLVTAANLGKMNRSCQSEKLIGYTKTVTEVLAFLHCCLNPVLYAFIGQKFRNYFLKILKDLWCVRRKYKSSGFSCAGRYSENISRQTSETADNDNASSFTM
# APJ ag = activates the human apelin receptor APJ | CHO-K1 APJ PathHunter beta-arrestin, luminescence; 0% DMSO wells, 100% apelin | activation, % at 20 µM | 330,000 tested, 0.11% active;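 active means activation more than six SD over the plate average, tested at 20 µM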;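 further: 0% = DMSO alone and 100% = apelin-13 at 10 nM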
#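 system = engineered CHO-K1 APJ arrestin reporter cells | input = 1000 cells per well | timing = overnight seeding, 90 min compound at 25 °C, 1 h detection | measured by = enzyme-fragment complementation luminescence | read-out = beta-arrestin recruitment to APJ as agonist activity, luminescent signal | control set = negative DMSO alone, positive Apelin-13 at 10 nM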
# APJ antag = APJ receptor antagonism; P35414; CHO-K1 APJ beta-arrestin complementation, luminescence; AID 2521; inhibition, % at 20 µM; 330,000 tested, 0.32% active;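 active means inhibition above about 40% at 20 µM, limit read from the data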;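 further: cells challenged with 10 nM apelin-13 agonist together with compound; plate controls were apelin-13 plus DMSO wells for no effect and DMSO wells lacking apelin-13 for full effect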
# GAA850 FXN act = increases GAA850 frataxin promoter reporter activity; 360,000 tested, 0.56% active; HEK293 lucGAA850 FXN promoter luciferase reporter, 24 h; percent of 10 µM SAHA response; activation, % at 6 µM;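 active means activation above the average of all compounds screened plus 3 SD, cutoff fixed separately per campaign, cut at about 7.5% in these data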;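 further: 0% = DMSO wells and 100% = 10 µM SAHA wells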
# EBI2 antag = antagonists of human EBI2 receptor | EBI2 beta-arrestin recruitment, luminescence, 7a,25-OHC stimulated | AID 651636 | 360,000 tested, 0.81% active | inhibition, % at 5 µM; in the data active means inhibition above about 38%;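 further: enzyme fragment complementation signal reports receptor beta-arrestin coupling in cells; 0% = agonist plus DMSO wells and 100% = wells without agonist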
# CXCR6 block = blocks human CXCR6 beta-arrestin recruitment. CHO-K1 PathHunter CXCR6 beta-arrestin, luminescence. inhibition, % at 20 µM. 360,000 tested, 0.36% active. O00574; in the data active means inhibition above about 34%, passing the limit was not always enough;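 further: antagonist mode with CXCL16 agonist at 10 nM final; 0% = 10 nM CXCL16 with DMSO and 100% = unstimulated wells without agonist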
# GAA30 counter = counter-screen for GAA850 frataxin promoter activators: GAA30 promoter activation. shares compounds with GAA850 FXN act. HEK293 lucGAA30 FXN promoter luciferase, 24 h; DMSO = 0%, 5 µM ipriflavone = 100%. activation, % at 6 µM. 1,900 tested, 66% active;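 active means mean activation above the mean of solvent-only control wells plus 3 SD, cut at about 22% in these data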;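 further: counterscreen of GAA850 promoter hits where activity marks nonselective or luminescence artifacts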
# FXN GAA850 conf = confirmation of GAA850 frataxin (FXN) promoter activators; HEK293 lucGAA850 FXN promoter luciferase reporter, 24 h; 100% = activation by SAHA; shares compounds with GAA850 FXN act; 1,900 tested, 86% active; activation, % at 6 µM;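 active means mean activation above a set limit taken from the primary screen, cut at about 8% in these data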;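 further: 0% = DMSO wells and 100% = 10 µM SAHA wells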
# CXCR6 antag conf = CXCR6 antagonism confirmation, single concentration. shares compounds with CXCR6 block. CHO-K1 CXCR6 PathHunter beta-arrestin, luminescence. inhibition, % at 20 µM. 700 tested, 65% active. AID 602409;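 active means mean inhibition over four retests above 40%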;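 further: receptor stimulated with 10 nM CXCL16 agonist; beta-galactosidase fragment complementation upon beta-arrestin recruitment to receptor; plate controls were CXCL16 plus DMSO for no effect and DMSO without CXCL16 for full effect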
# An asterisk follows results filed as active; . = no result shown. In the library only some 2% were active in any assay of this set; here they are far more common.
SMILES,CCR6 antagonist,APJ ag,APJ antag,GAA850 FXN act,EBI2 antag,CXCR6 block,GAA30 counter,FXN GAA850 conf,CXCR6 antag conf
CCOC(=O)C1=C(CSc2nc(-c3ccccc3)ccc2C#N)OC(N)=C(C#N)C1c1ccc(OC)cc1 (centres undefined),0,2,-10,8.9*,13,-5,66*,25*,.
CC(Oc1ccccc1)C(=O)Nc1nc(-c2ccccn2)cs1 (centres undefined),.,-5,-3,-1,-7,38*,.,.,64*
O=C(C=Cc1ccccn1)c1ccccc1O,74*,.,.,8.5*,-10,57*,-40,26*,60*
CC[C@@]12C(=O)N(c3ccc(C)cc3)C(=O)N1[C@H](c1ccc(OC)cc1)[C@@H]1C(=O)N(C(C)(C)C)C(=O)[C@@H]12,10,3,16,12*,-2,0,33*,13*,.
COC(=O)CSc1nnc([C@H](Cc2ccccc2)NC(=O)OC(C)(C)C)o1,-2,0,-15,-1,-1,-2,.,.,.
CC(=O)c1ccc(OCC(=O)OCC(=O)c2ccc(S(=O)(=O)N3CCCCC3)cc2)cc1,.,.,.,0,14,40*,.,.,27
O=C(O)c1ccc(/C=N/Nc2cccc(C(F)(F)F)c2)cc1,-8,-1,6,10*,-7,5,99*,39*,.
COc1ccc(C(=O)/C=C/Sc2nc3ccccc3o2)cc1,62*,3,1,9.8*,36,46*,5,5,45*
CCN(c1ccccc1)S(=O)(=O)c1ccc(C(=O)Nc2ccncc2)cc1,0,3,-44,-1,-4,7,.,.,.
N#CCn1cnc2sc(-c3ccccc3)cc2c1=O,-6,-2,-7,9.2*,4,-2,76*,28*,.
CCO[C@@H]1OC(C(=O)N2CCN(Cc3ccc4c(c3)OCO4)CC2)=C[C@H](c2ccc(C(F)(F)F)cc2)[C@H]1CCCO,38,-7,-46,2,17,26,.,.,.
COc1ccc(/C=C(/C(=O)c2cccs2)N2C=CC=CC2=C(C#N)C#N)cc1,84*,.,.,14*,23,62*,-1,22*,57*
Cc1cccc(CCNC(=O)C2CCC(CNS(=O)(=O)c3cccs3)CC2)c1 (centres undefined),8,-1,5,1,13,-4,.,.,.
COc1ccccc1-c1cc(NC=O)c2ncc(-c3cccc(C(C)=O)c3)n2c1,.,.,.,-1,42,15,.,.,.
CCN(CC(=O)NCc1cccs1)C(=O)c1cccc(S(=O)(=O)N2CC(C)OC(C)C2)c1 (centres undefined),-11,1,5,-2,-14,-1,.,.,.
COc1ccc(-n2c(C)cc(C(=O)CCl)c2C)cc1,12,1,11,8.0*,3,-8,-70,31*,.
Oc1c(Br)cc(Br)cc1C=NCc1ccccc1,21,-4,6,0,3,41*,.,.,51*
CCOc1ccc(NC(=O)c2cc(S(=O)(=O)N3CCCCC3)c[nH]2)cc1,-2,2,-81,12*,9,-3,4,3,.
Cc1ccccc1N1CCN(CC(=O)Nc2ccccc2C(=O)NC2CC2)CC1,41,-5,-2,0,22,26,.,.,.
CCC(Cc1ccccc1)NC(=O)CCNS(=O)(=O)c1cc(Br)cnc1N (centres undefined),11,-4,-20,-1,7,3,.,.,.
NNC(=O)c1cccc(COc2ccc3c(c2)CCC3)c1,7,2,8,9.2*,-3,49*,125*,42*,-2
CCCNC(=O)c1ccc(N2CCC3(CC2)CC(c2cccc(Br)c2)=NO3)c([N+](=O)[O-])c1,25,-2,-2,-3,11,10,.,.,.
O=C(/C=C/c1ccccc1)NC1CC2CCC1C2 (centres undefined),14,-3,-2,4,27,-3,.,.,.
COc1ccc(-c2csc(-c3ccc(C(=O)O)cc3)n2)cc1,3,-3,17,9.8*,-7,8,85*,37*,.
CCOC(=O)C1=C(c2ccccc2)NC(N)=NC1c1ccc(OCc2ccc(C(=O)OC)cc2)cc1 (centres undefined),43,-1,3,0,1,35*,.,.,23
SMILES,CCR6 antagonist,APJ ag,APJ antag,GAA850 FXN act,EBI2 antag,CXCR6 block,GAA30 counter,FXN GAA850 conf,CXCR6 antag conf
CCCN(C(=O)COc1ccc(C(C)=O)cc1OC)C1CCS(=O)(=O)C1 (centres undefined),9,-4,-10,0,3,4,.,.,.
Cc1cccc(NC(=O)Nc2cccc(C#N)c2)n1,4,-5,17,8.0*,8,4,90*,70*,.
CCN(CC(=O)NCc1ccc(Cl)cc1)C(=O)CCOc1ccc(C)cc1,10,0,-1,2,20,1,.,.,.
CC1CCN(S(=O)(=O)c2ccc3c(c2)C(=NO)c2cc(S(=O)(=O)N4CCC(C)CC4)ccc2-3)CC1,16,-3,9,11*,-42,-9,-71,30*,.
CCC(C)[C@H](NC(=O)N1CCN(c2cccc(C(F)(F)F)c2)CC1)C(=O)OC (some centres undefined),7,-1,25,-1,-10,51*,.,.,10
Clc1cccc(CNc2ccn3nc(-c4cccc(Cl)c4)cc3n2)c1,.,.,.,3,19,0,.,.,.
Cc1ccc2c(Cl)cc(Cl)c(O)c2n1,97*,.,.,5,30,49*,.,.,70*
CC(=O)c1cccc(-c2ccnc3c2CC(C(=O)NCC2CCOCC2)O3)c1 (centres undefined),.,.,.,-3,-3,-7,.,.,.
O=C(c1ccc(S(=O)(=O)N2CCCC2)cc1)N1CCCCC1,-1,4,-25,1,-12,-2,.,.,.
Cc1ccc(NCC(=O)c2ccc(C)cc2)cc1,83*,-11,17,3,4,44*,.,.,58*
COc1cccc(N2CCN(C(=O)c3cc4ccc(OC)cc4[nH]3)CC2)c1,11,-1,-20,-2,16,-4,.,.,.
N#C/C(=C\c1ccc(-c2cccc([N+](=O)[O-])c2)o1)C(=O)N1CCOCC1,7,-2,-7,4,-22,-9,.,.,.
Cc1cccc(C)c1-n1nnnc1C1c2ccccc2C(=O)N1CCCn1ccnc1 (centres undefined),.,.,.,.,-5,1,.,.,.

# Screens as filed in PubChem.
